Data from ChEMBL document CHEMBL4346684, “Synthesis and structure-bactericidal activity relationships of non-ketolides: 9-Oxime clarithromycin 11,12-cyclic carbonate featured with three-to eight-atom-length spacers at 3-OH” (Eur J Med Chem, 2019).
Values after ≈ are worked out from the molar mass of the structure shown.

Columns and labels:
Type in all cases: functional
Streptococcus pneumoniae [1] = test: Antimicrobial activity against erythromycin-susceptible Streptococcus pneumoniae ATCC 49619 incubated in CAMHB medium for 20 to 24 hrs by two-fold microbroth dilution method
Streptococcus pneumoniae [2] = test: Antimicrobial activity against mef-encoded erythromycin resistant Streptococcus pneumoniae PU09 incubated in CAMHB medium for 20 to 24 hrs by two-fold microbroth dilution method
Streptococcus pneumoniae [3] = test: Bactericidal activity against erythromycin-susceptible Streptococcus pneumoniae ATCC 49619 assessed as reduction in colony formation incubated in CAMHB medium for 20 to 24 hrs followed by 24 hrs subculturing in the medium without test compound
Streptococcus pneumoniae [4] = test: Ratio of MBC to MIC for erythromycin-susceptible Streptococcus pneumoniae ATCC 49619
Streptococcus pneumoniae [5] = test: Bactericidal activity against mef-encoded erythromycin resistant Streptococcus pneumoniae PU09 assessed as reduction in colony formation incubated in CAMHB medium for 20 to 24 hrs followed by 24 hrs subculturing in the medium without test compound
Streptococcus pyogenes [6] = test: Antimicrobial activity against inducibly erythromycin resistant Streptococcus pyogenes 01-968 expressing i-ermA incubated in CAMHB medium for 20 to 24 hrs by two-fold microbroth dilution method
Streptococcus pyogenes [7] = test: Bactericidal activity against inducibly erythromycin resistant Streptococcus pyogenes 01-968 expressing i-ermA assessed as reduction in colony formation incubated in CAMHB medium for 20 to 24 hrs followed by 24 hrs subculturing in the medium without test compound
Streptococcus pyogenes [8] = test: Ratio of MBC to MIC for inducibly erythromycin resistant Streptococcus pyogenes 01-968 expressing i-ermA
Staphylococcus aureus [9] = test: Antimicrobial activity against constitutively erythromycin resistant and methicillin resistant Staphylococcus aureus PU20 expressing c-ermC incubated in CAMHB medium for 20 hrs by two-fold microbroth dilution method; conditions: PU20, 20 h
Method in brief: (§1)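 Purified fresh Staphylococcus isolate at about 5×10^5 CFU/ml final in CAMHB, 35 °C for 20 h. Each run included ATCC strains and reference antibiotics as QC, plus an antibiotic-free growth control.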

Staphylococcus aureus [10] = test: Antimicrobial activity against inducibly erythromycin-resistant and methicillin resistant Staphylococcus aureus PU32 expressing i-ermA incubated in CAMHB medium for 20 hrs by two-fold microbroth dilution method; conditions: PU32, 20 h; method in brief: as §1
Staphylococcus aureus [11] = test: Bactericidal activity against inducibly erythromycin-resistant and methicillin resistant Staphylococcus aureus PU32 expressing i-ermA assessed as reduction in colony formation incubated in CAMHB medium for 20 hrs followed by 24 hrs subculturing in the medium without test compound
Staphylococcus aureus [12] = test: Ratio of MBC to MIC for inducibly erythromycin-resistant and methicillin resistant Staphylococcus aureus PU32 expressing i-ermA
Haemophilus influenzae [13] = test: Antimicrobial activity against azithromycin-susceptible Haemophilus influenzae ATCC 49247 incubated in HTM broth medium for 20 to 24 hrs by two-fold microbroth dilution method
Haemophilus influenzae [14] = test: Bactericidal activity against azithromycin-susceptible Haemophilus influenzae ATCC 49247 assessed as reduction in colony formation incubated in HTM broth medium for 20 to 24 hrs followed by 24 hrs subculturing in the medium without test compound
Haemophilus influenzae [15] = test: Ratio of MBC to MIC for azithromycin-susceptible Haemophilus influenzae ATCC 49247
Streptococcus pneumoniae [16] = test: Ratio of MBC to MIC for mef-encoded erythromycin resistant Streptococcus pneumoniae PU09
Staphylococcus aureus [17] = test: Bactericidal activity against constitutively erythromycin resistant and methicillin-resistant Staphylococcus aureus PU20 expressing c-ermC assessed as reduction in colony formation incubated in CAMHB medium for 20 hrs followed by 24 hrs subculturing in the medium without test compound
Moraxella catarrhalis [18] = test: Antimicrobial activity against erythromycin-susceptible Moraxella catarrhalis 13L332 incubated in CAMHB medium for 20 hrs by two-fold microbroth dilution method; conditions: 13L332, 20 h
Method in brief: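 Clinical isolates and ATCC strains, purified by plate activation and used fresh; inoculum about 5×10^5 CFU/ml final. Grown in CAMHB at 35 °C for 20 h.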

Moraxella catarrhalis [19] = test: Bactericidal activity against erythromycin-susceptible Moraxella catarrhalis 13L332 assessed as reduction in colony formation incubated in CAMHB medium for 20 hrs followed by 24 hrs subculturing in the medium without test compound
Moraxella catarrhalis [20] = test: Ratio of MBC to MIC for erythromycin-susceptible Moraxella catarrhalis 13L332

## C=CCNCCC(=O)O[C@H]1[C@H](C)[C@@H](O[C@@H]2O[C@H](C)C[C@H](N(C)C)[C@H]2O)[C@](C)(OC)C[C@@H](C)/C(=N\OC)[C@H](C)[C@H]2OC(=O)O[C@]2(C)[C@@H](CC)OC(=O)[C@@H]1C
Streptococcus pneumoniae [1]
  MIC: 1 µg/mL (≈ 1.32 µM)
Streptococcus pneumoniae [2]
  MIC: 4 µg/mL (≈ 5.29 µM)
Streptococcus pneumoniae [3]
  MBC: 2 µg/mL (≈ 2.65 µM)
Streptococcus pneumoniae [4]
  Ratio: 2
Streptococcus pneumoniae [5]
  MBC: 8 µg/mL (≈ 10.6 µM)
Streptococcus pyogenes [6]
  MIC: 1 µg/mL (≈ 1.32 µM)
Streptococcus pyogenes [7]
  MBC: > 8 µg/mL
Streptococcus pyogenes [8]
  Ratio: >8
Staphylococcus aureus [9]
  MIC: > 256 µg/mL
Staphylococcus aureus [10]
  MIC: 32 µg/mL (≈ 42.3 µM)
Staphylococcus aureus [11]
  MBC: > 256 µg/mL
Staphylococcus aureus [12]
  Ratio: >8
Haemophilus influenzae [13]
  MIC: 256 µg/mL (≈ 339 µM)
Haemophilus influenzae [14]
  MBC: 256 µg/mL (≈ 339 µM)
Haemophilus influenzae [15]
  Ratio: 1

## CC[C@H]1OC(=O)[C@H](C)[C@@H](OC(=O)CCNCCCc2cccnc2)[C@H](C)[C@@H](O[C@@H]2O[C@H](C)C[C@H](N(C)C)[C@H]2O)[C@](C)(OC)C[C@@H](C)/C(=N\OC)[C@H](C)[C@H]2OC(=O)O[C@@]21C
Streptococcus pneumoniae [1]
  MIC: 1 µg/mL (≈ 1.2 µM)
Streptococcus pneumoniae [2]
  MIC: 2 µg/mL (≈ 2.4 µM)
Streptococcus pneumoniae [3]
  MBC: 8 µg/mL (≈ 9.58 µM)
Streptococcus pneumoniae [4]
  Ratio: 8
Streptococcus pneumoniae [5]
  MBC: 4 µg/mL (≈ 4.79 µM)
Streptococcus pneumoniae [16]
  Ratio: 2
Streptococcus pyogenes [6]
  MIC: 0.5 µg/mL (≈ 0.599 µM)
Streptococcus pyogenes [7]
  MBC: > 4 µg/mL
Streptococcus pyogenes [8]
  Ratio: >8
Staphylococcus aureus [9]
  MIC: 256 µg/mL (≈ 307 µM)
Staphylococcus aureus [17]
  MBC: > 256 µg/mL
Staphylococcus aureus [10]
  MIC: 32 µg/mL (≈ 38.3 µM)
Staphylococcus aureus [11]
  MBC: > 256 µg/mL
Staphylococcus aureus [12]
  Ratio: >8
Haemophilus influenzae [13]
  MIC: 256 µg/mL (≈ 307 µM)
Haemophilus influenzae [14]
  MBC: 256 µg/mL (≈ 307 µM)
Haemophilus influenzae [15]
  Ratio: 1

## CC[C@H]1OC(=O)[C@H](C)[C@@H](OCC#Cc2ccc(NC(=O)c3ccccn3)nc2)[C@H](C)[C@@H](O[C@@H]2O[C@H](C)C[C@H](N(C)C)[C@H]2O)[C@](C)(OC)C[C@@H](C)/C(=N\OC)[C@H](C)[C@H]2OC(=O)O[C@@]21C
Streptococcus pneumoniae [1]
  MIC: 4 µg/mL (≈ 4.55 µM)
Streptococcus pneumoniae [2]
  MIC: 4 µg/mL (≈ 4.55 µM)
Streptococcus pneumoniae [3]
  MBC: 16 µg/mL (≈ 18.2 µM)
Streptococcus pneumoniae [4]
  Ratio: 4
Streptococcus pneumoniae [5]
  MBC: 16 µg/mL (≈ 18.2 µM)
Streptococcus pyogenes [6]
  MIC: 16 µg/mL (≈ 18.2 µM)
Streptococcus pyogenes [7]
  MBC: 16 µg/mL (≈ 18.2 µM)
Streptococcus pyogenes [8]
  Ratio: 1
Staphylococcus aureus [9]
  MIC: 128 µg/mL (≈ 145 µM)
Staphylococcus aureus [17]
  MBC: > 256 µg/mL
Staphylococcus aureus [10]
  MIC: > 256 µg/mL
Staphylococcus aureus [11]
  MBC: > 256 µg/mL
Moraxella catarrhalis [18]
  MIC: 8 µg/mL (≈ 9.09 µM)
Moraxella catarrhalis [19]
  MBC: 8 µg/mL (≈ 9.09 µM)
Moraxella catarrhalis [20]
  Ratio: 1

## CC[C@H]1OC(=O)[C@H](C)[C@@H](OC(=O)NCC#Cc2cccnc2)[C@H](C)[C@@H](O[C@@H]2O[C@H](C)C[C@H](N(C)C)[C@H]2O)[C@](C)(OC)C[C@@H](C)/C(=N\OC)[C@H](C)[C@H]2OC(=O)O[C@@]21C
Streptococcus pneumoniae [1]
  MIC: 0.03 µg/mL (≈ 0.0374 µM)
Streptococcus pneumoniae [2]
  MIC: 0.5 µg/mL (≈ 0.623 µM)
Streptococcus pneumoniae [3]
  MBC: 0.062 µg/mL (≈ 0.0772 µM)
Streptococcus pneumoniae [4]
  Ratio: 2
Streptococcus pneumoniae [5]
  MBC: 2 µg/mL (≈ 2.49 µM)
Streptococcus pneumoniae [16]
  Ratio: 4
Streptococcus pyogenes [6]
  MIC: 1 µg/mL (≈ 1.25 µM)
Streptococcus pyogenes [7]
  MBC: 4 µg/mL (≈ 4.98 µM)
Streptococcus pyogenes [8]
  Ratio: 4
Staphylococcus aureus [9]
  MIC: > 256 µg/mL
Staphylococcus aureus [10]
  MIC: 16 µg/mL (≈ 19.9 µM)
Staphylococcus aureus [11]
  MBC: > 128 µg/mL
Staphylococcus aureus [12]
  Ratio: >8
Haemophilus influenzae [13]
  MIC: > 256 µg/mL

## CC[C@H]1OC(=O)[C@H](C)[C@@H](OC(=O)NCCCCc2cccnc2)[C@H](C)[C@@H](O[C@@H]2O[C@H](C)C[C@H](N(C)C)[C@H]2O)[C@](C)(OC)C[C@@H](C)/C(=N\OC)[C@H](C)[C@H]2OC(=O)O[C@@]21C
Streptococcus pneumoniae [1]
  MIC: 0.5 µg/mL (≈ 0.609 µM)
Streptococcus pneumoniae [2]
  MIC: 8 µg/mL (≈ 9.74 µM)
Streptococcus pneumoniae [3]
  MBC: 2 µg/mL (≈ 2.44 µM)
Streptococcus pneumoniae [4]
  Ratio: 4
Streptococcus pneumoniae [5]
  MBC: 8 µg/mL (≈ 9.74 µM)
Streptococcus pneumoniae [16]
  Ratio: 1
Streptococcus pyogenes [6]
  MIC: 128 µg/mL (≈ 156 µM)
Streptococcus pyogenes [7]
  MBC: 128 µg/mL (≈ 156 µM)
Streptococcus pyogenes [8]
  Ratio: 1
Staphylococcus aureus [9]
  MIC: > 256 µg/mL
Staphylococcus aureus [10]
  MIC: 32 µg/mL (≈ 39 µM)
Staphylococcus aureus [11]
  MBC: > 256 µg/mL
Staphylococcus aureus [12]
  Ratio: >8
Haemophilus influenzae [13]
  MIC: 256 µg/mL (≈ 312 µM)
Haemophilus influenzae [14]
  MBC: 256 µg/mL (≈ 312 µM)
Haemophilus influenzae [15]
  Ratio: 1
